Activity calls are given as the source filed them. The calls are words filed in the database; no cut-off is given here.
Experiments:
[1] = system: THP-1; assay: Antiinflammatory activity against PMA-treated human THP1 cells assessed as inhibition of LPS-induced IL-6 production at 5 uM after 24 hrs by ELISA relative to total protein level (reference value: 6.06 +/- 0.55); type: functional
[2] = system: THP-1; assay: Inhibition of LPS-induced TNFalpha production in PMA-treated human THP1 cells at 5 uM after 24 hrs by ELISA relative to total protein level (reference value: 6.04 +/- 0.54); type: cell-based; details: thp-1, 24 h
[3] = system: THP-1; assay: Antiinflammatory activity against PMA-treated human THP1 cells assessed as inhibition of LPS-induced IL-6 production at 5 uM after 24 hrs by ELISA relative to control; type: functional
[4] = system: THP-1; assay: Cytotoxicity against human THP1 cells assessed as decrease in cell growth after 24 hrs by MTT assay; type: cell-based; details: THP-1, 24 h
Procedure, shortened: (§1)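 THP-1 cells in 96-well plates treated with a range of compound concentrations for 24 or 48 h. MTT (2.5 mg/mL) added for 4 h at 37 °C, formazan dissolved in DMSO, absorbance read at 540 nm. Growth taken as treated versus untreated absorbance.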

[5] = system: THP-1; assay: Cytotoxicity against human THP1 cells assessed as decrease in cell growth after 48 hrs by MTT assay; type: cell-based; details: THP-1, 48 h; procedure, shortened: as §1
[6] = system: Mus musculus; assay: Antiinflammatory activity against Swiss albino mouse assessed as inhibition of LPS-induced TNFalpha production in serum at 10 mg/kg, ip by ELISA relative to control; type: functional
Procedure, shortened: (§2)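 Swiss albino mice given compound at 5, 10 or 20 mg/kg, then challenged with LPS 1 mg/kg; vehicle and LPS-alone groups included. Cardiac-puncture blood taken with heparin and spun to plasma, stored -20°C. TNF-α and IL-6 measured by ELISA in pg/mL. Dose-response done in triplicate, fitted by quadratic/cubic regression to derive IC50 in mg/kg.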

[7] = system: Mus musculus; assay: Antiinflammatory activity against Swiss albino mouse assessed as inhibition of LPS-induced TNFalpha production in serum at 20 mg/kg, ip by ELISA relative to control; type: functional; procedure, shortened: as §2
[8] = system: Mus musculus; assay: Antiinflammatory activity against Swiss albino mouse assessed as inhibition of LPS-induced IL-6 production in serum at 10 mg/kg, ip by ELISA relative to control; type: functional; procedure, shortened: as §2
[9] = system: Mus musculus; assay: Antiinflammatory activity against Swiss albino mouse assessed as inhibition of LPS-induced IL-6 production in serum at 20 mg/kg, ip by ELISA relative to control; type: functional; procedure, shortened: as §2
[10] = system: Mus musculus; assay: Antiinflammatory activity against Swiss albino mouse assessed as inhibition of LPS-induced TNFalpha production in serum administered ip by ELISA; type: functional, organism-based; procedure, shortened: as §2
[11] = system: Mus musculus; assay: Antiinflammatory activity against Swiss albino mouse assessed as inhibition of LPS-induced IL-6 production in serum administered ip by ELISA; type: functional, organism-based; procedure, shortened: as §2
[12] = system: Mus musculus; assay: Antinociceptive activity in Swiss albino mouse assessed as inhibition of acetic acid-induced writhing by measuring reduction in number of abnormal muscle constrictions at 12.5 mg/kg, ip treated 30 mins prior to test followed by acetic acid challenge measured for 30 mins post acetic acid challenge relative to control; type: functional
Procedure, shortened: (§3)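 Mice dosed i.p. with vehicle (0.1% carboxymethyl cellulose), test compound 12.5 mg/kg or indomethacin 10 mg/kg, 30 min before acetic acid (0.6% v/v, 10 ml/kg, i.p.). Writhes counted per mouse over 30 min after acetic acid. Mean ± SEM; ANOVA with Tukey test.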

[13] = system: Mus musculus; assay: Antiinflammatory activity in carrageenan-induced Swiss albino mouse assessed as inhibition of paw edema at 12.5 mg/kg, ip administered 0.5 hrs prior to carrageenan challenge measured at 6 hrs post challenge; type: functional
Procedure, shortened: (§4)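 Mice given vehicle (0.1% CMC), indomethacin 10 mg/kg p.o., or test compound 30 min before injection of 50 μL 1% w/v carrageenan into right hind paw. Paw edema measured by vernier caliper at 5, 15, 30 min and 1, 2, 3, 4, 6 h. Mean ± SEM.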

[14] = system: Mus musculus; assay: Antiinflammatory activity in carrageenan-induced Swiss albino mouse assessed as inhibition of paw edema at 12.5 mg/kg, ip administered 0.5 hrs prior to carrageenan challenge measured at 1 to 6 hrs post challenge; type: functional, organism-based; procedure, shortened: as §4
[15] = system: Mus musculus; assay: Analgesic activity in Swiss albino mouse assessed as inhibition of acetic acid induced writhing at 12.5 mg/kg, ip pretreated with misoprostol for 30 mins followed by acetic acid challenge and measured after 30 mins; type: functional, organism-based
[16] = system: Mus musculus; assay: Analgesic activity in Swiss albino mouse assessed as inhibition of acetic acid induced writhing at 12.5 mg/kg, ip pretreated with opioid receptor antagonist naloxone for 30 mins followed by acetic acid challenge and measured after 30 mins; type: functional, organism-based
[17] = species: Homo sapiens; assay: Inhibition of NF-KappaB pathway in human THP1 cell lysates assessed as decrease in LPS-induced iNOS expression level after 24 hrs by Western blot analysis
Procedure, shortened: (§5)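 PMA-differentiated THP-1 cells co-treated with LPS and a range of compound concentrations for 24 h, lysed in RIPA buffer. COX-2 and iNOS expression assessed by western blot, with β-actin as internal control.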

[18] = system: THP-1; assay: Antiinflammatory activity against human THP1 cells assessed as inhibition of LPS-induced COX-2 expression level after 24 hrs by Western blot analysis; type: functional, cell-based; procedure, shortened: as §5
[19] = system: Mus musculus; assay: Acute toxicity in Swiss albino mouse assessed as effect on gross behavioral abnormality at 50 to 2000 mg/kg, ip administered continuously for first 4 hrs and periodically for 24 hrs measured after 14 days; type: organism-based; details: in vivo
Procedure, shortened: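 Swiss albino mice, 3 per group: vehicle control, or 50, 300 or 2000 mg kg⁻¹ given after 4 h fasting under OECD acute toxicity guideline; watched continuously for first 4 h then periodically to 24 h for gross behavioural abnormality.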

[20] = system: Mus musculus; assay: Acute toxicity in Swiss albino mouse assessed as effect on myocardium at 2000 mg/kg, ip administered continuously for first 4 hrs and periodically for 24 hrs measured after 14 days by hematoxylin and eosin staining based assay; type: organism-based; details: in vivo
Procedure, shortened: (§6)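 OECD acute toxicity design, Swiss albino mice fasted 4 h, 3 per group, vehicle vs 2000 mg kg⁻¹; after 14 days one animal each from control and top-dose groups sacrificed; heart, liver and kidney sections H and E stained and compared with control.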

[21] = system: Mus musculus; assay: Acute toxicity in Swiss albino mouse assessed as effect on liver at 2000 mg/kg, ip administered continuously for first 4 hrs and periodically for 24 hrs measured after 14 days by hematoxylin and eosin staining based assay; type: organism-based; details: in vivo, 336 h; procedure, shortened: as §6
[22] = system: Mus musculus; assay: Acute toxicity in Swiss albino mouse assessed as effect on kidney at 2000 mg/kg, ip administered continuously for first 4 hrs and periodically for 24 hrs measured after 14 days by hematoxylin and eosin staining based assay; type: organism-based; details: in vivo; procedure, shortened: as §6
[23] = system: Mus musculus; assay: Antiseptic activity in Swiss albino mouse model of LPS-induced sepsis assessed as increase in mouse survival rate at 12.5 mg/kg, iv measured for 10 days at 1 day interval
[24] = system: Mus musculus; assay: Antinociceptive activity in Swiss albino mouse assessed as inhibition of acetic acid-induced writhing by measuring reduction in number of abnormal muscle constrictions at 10 mg/kg, ip treated 30 mins prior to test followed by acetic acid challenge measured for 30 mins post acetic acid challenge relative to control; type: functional; procedure, shortened: as §3
[25] = system: Mus musculus; assay: Antiinflammatory activity in carrageenan-induced Swiss albino mouse assessed as inhibition of paw edema at 10 mg/kg, po administered 0.5 hrs prior to carrageenan challenge measured 6 hrs post challenge; type: functional; procedure, shortened: as §4

Row | SMILES | fold change (FC) [1] | fold change (FC) [2] | fold change (FC) [3] | also measured
1 | CCOC(=O)[C@H]1CON(c2ccccc2)[C@H]1c1c[nH]c2ccccc12 (racemic) | 1.15 | 4.37 | 4 - 5 | –
2 | CCN1C(=O)[C@H]2[C@H](ON(c3ccccc3)[C@@H]2c2c[nH]c3ccccc23)C1=O (racemic) | 3.09 | 2.42 | – | –
3 | c1ccc(N2O[C@H](c3ccncc3)C[C@@H]2c2c[nH]c3ccccc23)cc1 (racemic) | 2.77 | 3.92 | 4 - 5 | –
4 | CCCCOC(=O)[C@@H]1C[C@H](c2c[nH]c3ccccc23)N(c2ccccc2)O1 (racemic) | 2.06 | 3.98 | – | –
5 | CCCCOC(=O)[C@H]1CON(c2ccccc2)[C@H]1c1c[nH]c2ccccc12 (racemic) | 3.03 | 2.59 | – | –
6 | CCOC(=O)[C@@H]1C[C@H](c2c[nH]c3ccccc23)N(c2ccccc2)O1 (racemic) | 3.2 | 7.77 | – | –
7 | C[C@@]1(c2ccccc2)C[C@H](c2c[nH]c3ccccc23)N(c2ccccc2)O1 (racemic) | 1.13 | 2.74 | 4 - 5 | IC50 [4]: > 100 µM; IC50 [5]: 74 µM
8 | COC(=O)[C@H]1CON(c2ccccc2)[C@H]1c1c[nH]c2ccccc12 (racemic) | 1.67 | 3 | 4 - 5 | –
9 | Cc1ccc([C@@H]2C[C@H](c3c[nH]c4ccccc34)N(c3ccccc3)O2)cc1 (racemic) | 1.12 | 4.58 | 4 - 5 | –
10 | O=C1[C@H]2[C@H](ON(c3ccccc3)[C@@H]2c2c[nH]c3ccccc23)C(=O)N1c1ccccc1 (racemic) | 1.43 | 2.21 | 4 - 5 | IC50 [4]: > 100 µM; IC50 [5]: 78 µM; inhibition in vivo at 10 mg/kg [6]: 52.9%; inhibition in vivo at 20 mg/kg [7]: 62.1%; inhibition in vivo at 10 mg/kg [8]: 60.5%; inhibition in vivo at 20 mg/kg [9]: 65.5%; IC50 [10]: 8.7 mg/kg; IC50 [11]: 7.4 mg/kg
11 | COC(=O)[C@@H]1C[C@H](c2c[nH]c3ccccc23)N(c2ccccc2)O1 (racemic) | 4.08 | 7.27 | – | –
12 | CCOC(=O)[C@@H]1[C@@H](C)ON(c2ccccc2)[C@H]1c1c[nH]c2ccccc12 (racemic) | 3.01 | 3.98 | – | –
13 | O=C1NC(=O)[C@H]2ON(c3ccccc3)[C@H](c3c[nH]c4ccccc34)[C@@H]12 (racemic) | 1.65 | 4.28 | 4 - 5 | –
14 | O=C1[C@H]2[C@H](ON(c3ccccc3)[C@@H]2c2c[nH]c3ccccc23)C(=O)N1Cc1ccccc1 (racemic) | 1.34 | 2.37 | 4 - 5 | IC50 [4]: > 100 µM; IC50 [5]: 87 µM; inhibition in vivo at 10 mg/kg [6]: 53.8%; inhibition in vivo at 20 mg/kg [7]: 86.1%; inhibition in vivo at 10 mg/kg [8]: 73.7%; inhibition in vivo at 20 mg/kg [9]: 89.9%; IC50 [10]: 9.4 mg/kg; IC50 [11]: 3.5 mg/kg; inhibition in vivo at 12.5 mg/kg [12]: 80.7%; inhibition in vivo at 12.5 mg/kg [13]: 36.9%; inhibition [14]: Active; inhibition [15]: inactive; inhibition [16]: Active; inhibition [17]: Dose-dependent effect; inhibition [18]: Dose-dependent effect; Activity [19]: Non-Toxic; Activity [20]: Non-Toxic; Activity [21]: Non-Toxic; Activity [22]: Non-Toxic; Activity [23]: Active
15 | c1ccc([C@@H]2C[C@H](c3c[nH]c4ccccc34)N(c3ccccc3)O2)cc1 (racemic) | 5.4 | 14.93 | – | –
16 | COc1ccc2c(c1)c(CC(=O)O)c(C)n2C(=O)c1ccc(Cl)cc1 [INDOMETHACIN] | – | – | – | inhibition in vivo at 10 mg/kg [24]: 58.1%; inhibition in vivo at 10 mg/kg [25]: 34.5%

Source: ChEMBL document CHEMBL4270510, “Indolyl-isoxazolidines attenuate LPS-stimulated pro-inflammatory cytokines and increase survival in a mouse model of sepsis: Identification of potent lead” (Eur J Med Chem, 2018)
